Data on two molecules can be found in PMC10784704 (The Journal of Biological Chemistry, 2023).

This data set deals with T1, neutrophil elastase (NE) (Homo sapiens, UniProt P08246).
T1 sequence (P08246 30-267): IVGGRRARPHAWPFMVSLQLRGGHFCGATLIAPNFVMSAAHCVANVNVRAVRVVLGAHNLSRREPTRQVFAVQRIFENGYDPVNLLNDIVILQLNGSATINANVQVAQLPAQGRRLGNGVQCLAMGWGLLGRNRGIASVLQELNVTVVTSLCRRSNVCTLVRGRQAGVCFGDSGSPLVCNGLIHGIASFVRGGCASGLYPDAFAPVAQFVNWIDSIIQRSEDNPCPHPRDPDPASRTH
Nature of the data set: Longitudinal NE digestion of rCBG and asialo-rCBG. The format is in vitro ADME. The following applies: rCBG/NE 25:1 (w/w), on ice, 480 s incubation period; trypsin digest, LC-MS/MS. The gist of the method: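 Recombinant CBG, native or desialylated with neuraminidase A (40 U, overnight, 37 °C), digested with NE at 25:1 (w/w) on ice for 15, 30, 60, 120, 240 and 480 s. Stopped with 1 mM PMSF (8 min, ice), reduced with DTT, alkylated with IAA, and trypsin-digested at 20:1 (w/w) overnight at 37 °C. LC-MS/MS tracked intact and cleaved RCL peptides (unoccupied, sialo- and asialo-O-glycosylated). Mean + SD, n = 3.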

B1: rCBG: Polyhistidine-tagged recombinant human CBG expressed in HEK293 cells (Sino Biological) (protein, UniProt P08185 23-405, looked up)
Corticosteroid-binding …: MDPNAAYVNMSNHHRGLASANVDFAFSLYKHLVALSPKKNIFISPVSISMALAMLSLGTCGHTRAQLLQGLGFNLTERSETEIHQGFQHLHQLFAKSDTSLEMTMGNALFLDGSLELLESFSADIKHYYESEVLAMNFQDWATASRQINSYVKNKTQGKIVDLFSGLDSPAILVLVNYIFFKGTWTQPFDLASTREENFYVDETTVVKVPMMLQSSTISYLHDSELPCQLVQMNYVGNGTVFFILPDKGKMNTVIAALSRDTINRWSAGLTSSQVDLYIPKVTISGVYDLGDVLEEMGIADLFTNQANFSRITQDAQLKSSKVVHKAVLQLNEEGVDTAGSTGVTLNLTSKPIILRFNQPFIIMIFDHFTWSSLFLARVMNPV
modifications: polyhistidine tag
Regarding B1, the “Effect of Thr345 O-glycans on NE proteolysis reaction” value is given as “strongly inhibit”.

B2: asialo-rCBG: sialic acid-deficient glycoform of rCBG generated through exhaustive sialidase (neuraminidase A) treatment (protein, UniProt P08185 23-405, looked up)
Corticosteroid-binding …: B1 Corticosteroid-binding …
modifications: His tag; desialylated by neuraminidase
With B2, the “Effect of Thr345 O-glycans on NE proteolysis reaction” value is “strongly inhibit”.
